ChEMBL document CHEMBL1152541, “Staurosporine tethered peptide ligands that target cAMP-dependent protein kinase (PKA): optimization and selectivity profiling” (Bioorg Med Chem, 2009)
*1 amine or outer side, *2 acyl side, *3 side chain or, on linkers, in order; H or OH if unused. Where a SMILES comes first, the peptide text is derived from it. Bridges are numbered along the chain shown (N, C = ends). [ ]: non-standard residue; d: D form. The star is where a group is joined. Staurosporine = CO[C@@H]1[C@H](N(C)*)C[C@H]2O[C@]1(C)n1c3ccccc3c3c4c(c5c6ccccc6n2c5c31)C(=O)NC4; Suc = O=C(CCC(=O)[*:2])[*:1]; Dap = NC[C@H](N)C(=O)O; βAla = NCCC(=O)O

Assays:
[1] = biological target: Serine/threonine-protein kinase PLK1 (Homo sapiens) (UniProt P53350); test: Binding affinity to human PLK1 at 500 nM by cell-based competition binding assay relative to control in presence of DTT
Sequence of Serine/threonine-protein kinase PLK1 (Homo sapiens) (P53350 whole entry): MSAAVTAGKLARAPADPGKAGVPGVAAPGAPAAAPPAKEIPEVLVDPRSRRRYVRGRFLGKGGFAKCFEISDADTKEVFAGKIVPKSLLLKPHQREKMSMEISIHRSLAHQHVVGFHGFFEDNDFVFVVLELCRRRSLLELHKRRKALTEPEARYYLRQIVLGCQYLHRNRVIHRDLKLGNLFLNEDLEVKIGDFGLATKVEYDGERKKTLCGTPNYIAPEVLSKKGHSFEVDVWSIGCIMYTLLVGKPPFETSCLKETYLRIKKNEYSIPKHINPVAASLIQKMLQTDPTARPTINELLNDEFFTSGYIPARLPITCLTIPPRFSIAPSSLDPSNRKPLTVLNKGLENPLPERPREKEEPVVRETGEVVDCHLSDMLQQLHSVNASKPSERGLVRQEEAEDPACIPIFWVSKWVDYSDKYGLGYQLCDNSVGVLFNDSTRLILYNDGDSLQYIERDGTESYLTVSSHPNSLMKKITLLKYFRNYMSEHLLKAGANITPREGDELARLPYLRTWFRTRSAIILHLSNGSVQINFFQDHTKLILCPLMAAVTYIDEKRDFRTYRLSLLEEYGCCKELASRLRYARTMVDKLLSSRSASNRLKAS

[2] = biological target: 3-phosphoinositide-dependent protein kinase 1 (Homo sapiens) (UniProt O15530); test: Ratio of compound to staurosporine binding affinity to PDK1 in presence of DTT
Sequence of 3-phosphoinositide-dependent protein kinase 1 (Homo sapiens) (O15530 whole entry, looked up): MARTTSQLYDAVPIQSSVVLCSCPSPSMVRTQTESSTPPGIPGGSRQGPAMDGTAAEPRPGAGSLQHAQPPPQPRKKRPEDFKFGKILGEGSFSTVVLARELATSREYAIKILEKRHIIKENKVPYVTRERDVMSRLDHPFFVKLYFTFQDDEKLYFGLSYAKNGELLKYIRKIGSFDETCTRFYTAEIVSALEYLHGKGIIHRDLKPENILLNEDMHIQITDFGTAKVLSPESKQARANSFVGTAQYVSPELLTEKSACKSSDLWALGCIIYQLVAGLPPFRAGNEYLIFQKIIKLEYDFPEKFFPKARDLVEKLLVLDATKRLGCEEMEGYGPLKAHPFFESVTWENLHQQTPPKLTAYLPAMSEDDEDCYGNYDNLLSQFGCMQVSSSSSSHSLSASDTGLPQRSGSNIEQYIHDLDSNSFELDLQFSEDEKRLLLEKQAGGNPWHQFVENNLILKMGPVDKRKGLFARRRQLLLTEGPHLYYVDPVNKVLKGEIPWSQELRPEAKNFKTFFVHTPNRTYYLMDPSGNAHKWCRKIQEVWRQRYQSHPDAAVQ

[3] = biological target: T1, Serine/threonine-protein kinase STK11 (Homo sapiens) (UniProt Q15831); test: Binding affinity to human LKB1 at 500 nM by cell-based competition binding assay relative to control in presence of DTT
T1 sequence (whole entry): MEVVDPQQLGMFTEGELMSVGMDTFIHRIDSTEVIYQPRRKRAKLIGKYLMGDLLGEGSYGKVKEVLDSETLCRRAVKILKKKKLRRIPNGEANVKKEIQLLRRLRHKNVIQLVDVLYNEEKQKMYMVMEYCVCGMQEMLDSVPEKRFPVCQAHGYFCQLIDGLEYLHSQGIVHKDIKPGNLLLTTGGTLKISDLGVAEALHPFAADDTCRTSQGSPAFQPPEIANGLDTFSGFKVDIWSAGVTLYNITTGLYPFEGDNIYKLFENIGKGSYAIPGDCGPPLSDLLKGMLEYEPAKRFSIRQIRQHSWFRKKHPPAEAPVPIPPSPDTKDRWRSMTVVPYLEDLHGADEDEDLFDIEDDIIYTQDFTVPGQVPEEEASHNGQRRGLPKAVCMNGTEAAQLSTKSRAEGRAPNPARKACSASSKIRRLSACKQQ
In short: (§1)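 Competition binding screen (Ambit) across a panel of 90 kinases, scoring test ligand displacement of each kinase's binding relative to control. The screen ran under reducing conditions with 7.5 mM DTT.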

[4] = biological target: T2, Serine/threonine-protein kinase PLK4 (Homo sapiens) (UniProt O00444); test: Binding affinity to human PLK4 at 500 nM by cell-based competition binding assay relative to control in presence of DTT
T2 sequence (whole entry): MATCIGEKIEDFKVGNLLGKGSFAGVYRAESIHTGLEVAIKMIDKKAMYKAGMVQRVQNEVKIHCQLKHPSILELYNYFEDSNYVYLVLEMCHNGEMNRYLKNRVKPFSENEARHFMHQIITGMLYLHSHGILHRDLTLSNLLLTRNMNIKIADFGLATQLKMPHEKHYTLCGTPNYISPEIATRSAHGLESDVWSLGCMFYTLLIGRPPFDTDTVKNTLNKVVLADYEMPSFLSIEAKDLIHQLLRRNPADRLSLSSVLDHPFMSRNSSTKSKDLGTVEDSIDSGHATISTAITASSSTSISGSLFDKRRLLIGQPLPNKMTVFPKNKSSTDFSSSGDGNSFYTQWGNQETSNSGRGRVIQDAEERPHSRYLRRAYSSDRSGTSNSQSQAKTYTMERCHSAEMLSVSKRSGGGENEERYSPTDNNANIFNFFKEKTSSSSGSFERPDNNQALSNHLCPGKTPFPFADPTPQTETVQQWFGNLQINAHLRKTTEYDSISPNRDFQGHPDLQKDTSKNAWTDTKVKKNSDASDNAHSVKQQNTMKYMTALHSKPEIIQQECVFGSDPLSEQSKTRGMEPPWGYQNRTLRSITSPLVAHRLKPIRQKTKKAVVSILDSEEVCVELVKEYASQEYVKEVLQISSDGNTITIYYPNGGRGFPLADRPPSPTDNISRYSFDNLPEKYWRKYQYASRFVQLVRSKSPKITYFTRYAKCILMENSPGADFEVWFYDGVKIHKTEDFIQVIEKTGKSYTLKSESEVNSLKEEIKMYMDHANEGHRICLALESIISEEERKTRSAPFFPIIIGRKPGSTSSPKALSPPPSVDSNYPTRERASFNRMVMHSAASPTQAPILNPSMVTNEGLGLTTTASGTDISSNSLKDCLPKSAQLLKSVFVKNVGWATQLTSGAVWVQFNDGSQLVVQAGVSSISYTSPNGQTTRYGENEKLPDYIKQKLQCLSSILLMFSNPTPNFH

[5] = biological target: Mitogen-activated protein kinase 10 (Homo sapiens) (UniProt P53779); test: Binding affinity to human JNK3 at 500 nM by cell-based competition binding assay relative to control in presence of DTT; in short: as §1
Sequence of Mitogen-activated protein kinase 10 (Homo sapiens) (P53779 whole entry): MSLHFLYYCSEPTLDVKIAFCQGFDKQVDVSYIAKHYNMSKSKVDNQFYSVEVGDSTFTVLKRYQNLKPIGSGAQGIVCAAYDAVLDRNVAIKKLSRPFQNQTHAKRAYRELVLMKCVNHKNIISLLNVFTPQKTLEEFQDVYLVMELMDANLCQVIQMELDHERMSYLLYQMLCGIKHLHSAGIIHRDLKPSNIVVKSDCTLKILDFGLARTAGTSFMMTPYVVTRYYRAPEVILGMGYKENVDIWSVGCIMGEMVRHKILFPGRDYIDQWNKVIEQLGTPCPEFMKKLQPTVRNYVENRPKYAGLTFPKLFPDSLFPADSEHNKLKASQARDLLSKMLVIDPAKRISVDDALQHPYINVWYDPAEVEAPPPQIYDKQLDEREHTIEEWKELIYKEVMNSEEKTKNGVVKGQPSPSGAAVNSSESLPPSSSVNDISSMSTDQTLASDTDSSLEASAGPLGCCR

[6] = biological target: Mast/stem cell growth factor receptor Kit (Homo sapiens) (UniProt P10721); test: Binding affinity to human KIT at 500 nM by cell-based competition binding assay relative to control in presence of DTT; in short: as §1
Sequence of Mast/stem cell growth factor receptor Kit (Homo sapiens) (P10721 whole entry): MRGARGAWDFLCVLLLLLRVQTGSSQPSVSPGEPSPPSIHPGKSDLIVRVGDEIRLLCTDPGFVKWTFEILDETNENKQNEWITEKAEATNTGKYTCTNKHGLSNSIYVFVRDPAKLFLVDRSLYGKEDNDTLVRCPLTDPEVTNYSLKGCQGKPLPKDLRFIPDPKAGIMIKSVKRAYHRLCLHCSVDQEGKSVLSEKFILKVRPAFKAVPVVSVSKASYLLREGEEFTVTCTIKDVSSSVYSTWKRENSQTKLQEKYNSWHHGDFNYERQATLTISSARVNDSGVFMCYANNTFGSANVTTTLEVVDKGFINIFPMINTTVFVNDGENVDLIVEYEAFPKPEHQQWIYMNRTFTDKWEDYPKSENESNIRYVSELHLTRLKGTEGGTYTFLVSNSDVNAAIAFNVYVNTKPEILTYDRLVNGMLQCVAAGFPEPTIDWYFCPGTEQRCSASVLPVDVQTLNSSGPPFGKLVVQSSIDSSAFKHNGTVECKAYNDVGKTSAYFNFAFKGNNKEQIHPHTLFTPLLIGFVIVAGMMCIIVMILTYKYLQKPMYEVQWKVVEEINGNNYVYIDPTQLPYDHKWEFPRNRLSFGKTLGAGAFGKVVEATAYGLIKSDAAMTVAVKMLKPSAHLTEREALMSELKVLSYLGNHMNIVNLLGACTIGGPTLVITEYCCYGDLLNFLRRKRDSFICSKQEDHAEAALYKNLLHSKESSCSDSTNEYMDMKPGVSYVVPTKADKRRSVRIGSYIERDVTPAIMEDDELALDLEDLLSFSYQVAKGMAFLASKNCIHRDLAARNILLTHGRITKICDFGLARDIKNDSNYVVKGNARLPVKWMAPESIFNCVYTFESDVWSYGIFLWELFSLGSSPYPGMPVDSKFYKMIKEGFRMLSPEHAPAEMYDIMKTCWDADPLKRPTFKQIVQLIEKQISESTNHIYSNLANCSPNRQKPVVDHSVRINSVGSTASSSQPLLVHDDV

[7] = biological target: T3, Testis-specific serine/threonine-protein kinase 1 (Homo sapiens) (UniProt Q9BXA7); test: Binding affinity to human TSSK1 at 200 nM by cell-based competition binding assay relative to control in presence of DTT
T3 sequence (whole entry): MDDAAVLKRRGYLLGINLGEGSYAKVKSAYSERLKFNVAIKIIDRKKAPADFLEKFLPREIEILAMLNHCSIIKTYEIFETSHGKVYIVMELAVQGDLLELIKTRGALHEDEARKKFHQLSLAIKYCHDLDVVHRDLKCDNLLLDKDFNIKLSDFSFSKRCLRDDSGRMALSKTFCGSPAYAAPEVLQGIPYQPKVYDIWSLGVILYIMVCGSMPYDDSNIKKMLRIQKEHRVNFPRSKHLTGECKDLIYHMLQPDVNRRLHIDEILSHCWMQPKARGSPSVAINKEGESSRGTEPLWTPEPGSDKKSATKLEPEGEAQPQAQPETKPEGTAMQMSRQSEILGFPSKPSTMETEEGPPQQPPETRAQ

[8] = biological target: Serine/threonine-protein kinase PAK 2 (Homo sapiens) (UniProt Q13177); test: Binding affinity to human PAK2 at 200 nM by cell-based competition binding assay relative to control in presence of DTT
Sequence of Serine/threonine-protein kinase PAK 2 (Homo sapiens) (Q13177 whole entry): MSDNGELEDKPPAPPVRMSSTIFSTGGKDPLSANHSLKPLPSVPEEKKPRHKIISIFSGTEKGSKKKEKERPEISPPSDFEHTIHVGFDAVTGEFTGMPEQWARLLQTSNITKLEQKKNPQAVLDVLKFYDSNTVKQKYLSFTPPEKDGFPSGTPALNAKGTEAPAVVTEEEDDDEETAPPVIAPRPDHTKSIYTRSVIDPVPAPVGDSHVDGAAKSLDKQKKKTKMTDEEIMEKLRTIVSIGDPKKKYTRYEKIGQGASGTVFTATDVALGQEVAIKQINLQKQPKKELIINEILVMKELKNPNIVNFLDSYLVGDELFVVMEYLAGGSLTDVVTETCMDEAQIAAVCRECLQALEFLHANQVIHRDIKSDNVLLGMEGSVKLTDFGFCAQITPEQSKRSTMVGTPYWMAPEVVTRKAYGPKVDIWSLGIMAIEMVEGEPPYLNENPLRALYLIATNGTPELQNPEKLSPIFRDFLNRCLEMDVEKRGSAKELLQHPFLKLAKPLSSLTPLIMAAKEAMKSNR

[9] = biological target: Mitogen-activated protein kinase 8 (Homo sapiens) (UniProt P45983); test: Binding affinity to human JNK1 at 200 nM by cell-based competition binding assay relative to control in presence of DTT; in short: as §1
Sequence of Mitogen-activated protein kinase 8 (Homo sapiens) (P45983 whole entry): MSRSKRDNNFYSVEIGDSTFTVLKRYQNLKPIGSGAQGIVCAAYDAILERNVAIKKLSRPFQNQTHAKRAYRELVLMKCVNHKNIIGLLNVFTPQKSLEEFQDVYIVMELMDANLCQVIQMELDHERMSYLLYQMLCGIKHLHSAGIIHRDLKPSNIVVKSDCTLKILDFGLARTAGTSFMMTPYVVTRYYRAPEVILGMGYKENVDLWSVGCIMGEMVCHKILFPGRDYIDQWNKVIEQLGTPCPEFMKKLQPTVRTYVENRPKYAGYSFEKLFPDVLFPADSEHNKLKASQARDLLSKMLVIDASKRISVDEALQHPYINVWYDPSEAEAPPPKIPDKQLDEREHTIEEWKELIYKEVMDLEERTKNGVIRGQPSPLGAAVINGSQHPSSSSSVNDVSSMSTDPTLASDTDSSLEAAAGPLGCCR

[10] = biological target: Mitogen-activated protein kinase 11 (Homo sapiens) (UniProt Q15759); test: Binding affinity to human p38beta at 200 nM by cell-based competition binding assay relative to control in presence of DTT
Sequence of Mitogen-activated protein kinase 11 (Homo sapiens) (Q15759 whole entry): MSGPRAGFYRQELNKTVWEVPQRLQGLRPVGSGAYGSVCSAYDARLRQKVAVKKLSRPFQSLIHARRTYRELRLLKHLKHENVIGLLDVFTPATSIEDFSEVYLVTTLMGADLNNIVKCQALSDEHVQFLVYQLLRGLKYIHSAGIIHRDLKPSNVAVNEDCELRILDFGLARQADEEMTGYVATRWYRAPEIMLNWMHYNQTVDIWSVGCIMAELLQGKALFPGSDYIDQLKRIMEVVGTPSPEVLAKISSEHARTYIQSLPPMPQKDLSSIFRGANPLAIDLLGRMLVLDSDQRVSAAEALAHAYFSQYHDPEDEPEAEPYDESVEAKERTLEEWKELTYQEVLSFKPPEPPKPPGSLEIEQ

[11] = tested on: Tyrosine-protein kinase ABL1 (Homo sapiens), P00519 [T315I]; test: Binding affinity to human ABL1 T315I mutant at 50 nM by cell-based competition binding assay relative to control in presence of DTT
In short: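 Kinase binding profiling ran on a commercial (Ambit) competitive binding screen against a panel of 90 kinases. The screen used reducing conditions with 7.5 mM DTT. To withstand the DTT, the bivalent ligand was tested as its amide isostere, with the disulfide replaced. A staurosporine derivative carrying a 3 β-alanine linker was run as the reference compound.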

[12] = tested on: Mast/stem cell growth factor receptor Kit (Homo sapiens), P10721 [D816V]; test: Binding affinity to human KIT D816V mutant at 50 nM by cell-based competition binding assay relative to control in presence of DTT; in short: as §1
Sequence of Mast/stem cell growth factor receptor Kit (Homo sapiens), P10721 [D816V] (P10721 whole entry D816V): as the sequence (P10721 whole entry) above, with D816V counted along it

Compound: CO[C@@H]1[C@H](N(C)C(=O)CCC(=O)NCCC(=O)NCCC(=O)NCCC(N)=O)C[C@H]2O[C@]1(C)n1c3ccccc3c3c4c(c5c6ccccc6n2c5c31)C(=O)NC4
- Activity [1]: 85%
- Selectivity ratio [2]: 52
- Activity [3]: 41%
- Activity [4]: 3.6%
- Activity [5]: 55%
- Activity [6]: 7.4%

Compound: CO[C@@H]1[C@H](N(C)C(=O)CCC(=O)NCCC(=O)NCCC(=O)NCCC(=O)NCCC(=O)NCCC(=O)NCCC(=O)NCCC(=O)N[C@H]2CSSC[C@@H](C(=O)NCC(N)=O)NC(=O)CNC(=O)[C@H](Cc3ccccc3)NC(=O)[C@H](C(C)C)NC(=O)[C@H](CCCNC(=N)N)NC(=O)[C@H](Cc3ccccc3)NC(=O)[C@H](C(C)C)NC2=O)C[C@H]2O[C@]1(C)n1c3ccccc3c3c4c(c5c6ccccc6n2c5c31)C(=O)NC4 ({Staurosporine-Suc-βAla-βAla-βAla-βAla-βAla-βAla-βAla}-CVFRVFGCG-NH2; disulfide 1-8)
- Activity [7]: 17%
- Activity [8]: 36%
- Activity [9]: 83%
- Activity [10]: 100%

Compound: CO[C@@H]1[C@H](N(C)C(=O)CCC(=O)NCCC(=O)NCCC(=O)NCCC(=O)NCCC(=O)NCCC(=O)NCCC(=O)NCCC(=O)N[C@H]2CNC(=O)C[C@@H](C(N)=O)NC(=O)CNC(=O)[C@H](Cc3ccccc3)NC(=O)[C@H](C(C)C)NC(=O)[C@H](CCCNC(=N)N)NC(=O)[C@H](Cc3ccccc3)NC(=O)[C@H](C(C)C)NC2=O)C[C@H]2O[C@]1(C)n1c3ccccc3c3c4c(c5c6ccccc6n2c5c31)C(=O)NC4 ({Staurosporine-Suc-βAla-βAla-βAla-βAla-βAla-βAla-βAla}-[Dap]VFRVFGD-NH2; lactam 1-8)
- Activity [11]: 100%
- Activity [12]: 6.5%
